Measured values of several laboratories.
Protocols differ between the studies behind these lines.
Target: Serine/threonine-protein kinase PAK 2 (PAK2, Homo sapiens, UniProt Q13177)

SMILES | observed | mode | method | concentration | measurement | result
C#Cc1n[nH]c2c(-c3cn(C(C)c4ccccn4)c(=O)[nH]c3=O)cc(F)cc12 (stereo not drawn) | enzyme activity | inhibitor | – | 1 µM | inhibition | -6.9%
Cn1cncc1[C@](O)(COc1ccc(C#N)cc1-c1ccc(OC(F)(F)F)cc1)c1ccc(C#N)cc1 | cell-free assay | – | competition with immobilised ligand | 1 µM | remaining binding | 93%
Cn1cc(-c2cccc(N3CCc4c(sc5c4CC(C)(C)C5)C3=O)c2CO)cc(Nc2ccncn2)c1=O | enzyme activity | inhibitor | – | 1 µM | inhibition | 6%
COc1cc(Nc2ncc(F)c(Nc3ccc4c(n3)NC(=O)C(C)(C)O4)n2)cc(OC)c1OC | binding | – | competition with immobilised ligand | 10 µM | inhibition | 64%
Cn1cc(-c2cc(F)cc(N3CCn4c(cc5c4CCCC5)C3=O)c2CO)cc(Nc2ccc(N3CCN(C4COC4)CC3)cn2)c1=O | enzyme activity | inhibitor | – | 0.1 µM | inhibition | 11%
COc1ncccc1-c1cnn2ccc(N3CCN(C(=O)OC(C)C)CC3)nc12 | binding | – | competition with immobilised ligand | 1 µM | remaining binding | 100%
Nc1ncc(-c2nc(N3CCOCC3)nc(N3CCOCC3)n2)c(C(F)F)n1 | binding | – | competition with immobilised ligand | 10 µM | remaining binding | 58%
O=c1[nH]c2ccccc2n1C1CCN(Cc2ccc(-c3[nH]c4cc5ncnc5cc4nc3-c3ccccc3)cc2)CC1 | cell-free assay | – | – | 0.5 µM | remaining signal | 99.2%
C#Cc1n[nH]c2c(-c3cn([C@@H](C)c4ccccc4)c(=O)[nH]c3=O)cc(F)cc12 | enzyme activity | inhibitor | – | 0.1 µM | inhibition | 1.7%
